Test results published in ChEMBL document CHEMBL5034013, “Discovery of VNRX-7145 (VNRX-5236 Etzadroxil): An Orally Bioavailable β-Lactamase Inhibitor for Enterobacterales Expressing Ambler Class A, C, and D Enzymes” (J Med Chem, 2021).
pIC50: −log10 of the molar value.

Experiments:
Escherichia coli [1] = assay: Antibacterial activity against Escherichia coli expressing TEM-1/SHV-12 assessed as concentration required to restore ceftibuten activity incubated for 16 to 20 hrs in presence of 1 ug/ml ceftibuten by broth microdilution method; type: functional; settings: time 16-20 hrs
Escherichia coli [2] = assay: Antibacterial activity against Escherichia coli expressing CTX-M-2 assessed as concentration required to restore ceftibuten activity incubated for 16 to 20 hrs in presence of 1 ug/ml ceftibuten by broth microdilution method; type: functional; settings: time 16-20 hrs
[3] = Inhibition of bacterial beta-lactamase SHV-5 using cefotaxime as substrate preincubated for 15 mins followed by substrate addition and measured after 10 mins by spectrophotometric analysis; design: species or system Bacteria
Outline: (§1)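 IC50 is the mean of duplicate runs on separate days. A run was repeated automatically if it differed by more than 20% from the previous result.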

[4] = Inhibition of bacterial beta-lactamase KPC-2 using imipenem as substrate preincubated for 15 mins followed by substrate addition and measured after 10 mins by spectrophotometric analysis; design: species or system Bacteria; outline: as §1
[5] = Inhibition of bacterial beta-lactamase AmpC using nitrocefin as substrate preincubated for 15 mins followed by substrate addition and measured after 10 mins by spectrophotometric analysis; design: species or system Bacteria; outline: as §1
[6] = Inhibition of bacterial beta-lactamase OXA-48 using nitrocefin as substrate preincubated for 15 mins followed by substrate addition and measured after 10 mins by spectrophotometric analysis; design: species or system Bacteria; outline: as §1
Escherichia coli [7] = assay: Antibacterial activity against Escherichia coli expressing CTX-M-15/TEM-1 assessed as concentration required to restore ceftibuten activity incubated for 16 to 20 hrs in presence of 1 ug/ml ceftibuten by broth microdilution method; type: functional; settings: time 16-20 hrs
Klebsiella pneumoniae [8] = assay: Antibacterial activity against Klebsiella pneumoniae expressing SHV-12/TEM-1 assessed as concentration required to restore ceftibuten activity incubated for 16 to 20 hrs in presence of 1 ug/ml ceftibuten by broth microdilution method; type: functional; settings: time 16-20 hrs
Escherichia coli [9] = assay: Antibacterial activity against Escherichia coli 786978 expressing KPC assessed as concentration required to restore ceftibuten activity incubated for 16 to 20 hrs in presence of 1 ug/ml ceftibuten by broth microdilution method; type: functional; settings: time 16-20 hrs
Klebsiella pneumoniae [10] = assay: Antibacterial activity against Klebsiella pneumoniae 156309 expressing SHV-11/TEM-1/KPC-2 assessed as concentration required to restore ceftibuten activity incubated for 16 to 20 hrs in presence of 1 ug/ml ceftibuten by broth microdilution method; type: functional; settings: time 16-20 hrs
Escherichia coli [11] = assay: Antibacterial activity against Escherichia coli J53 expressing SHV-5/TEM-1/AmpC assessed as concentration required to restore ceftibuten activity incubated for 16 to 20 hrs in presence of 1 ug/ml ceftibuten by broth microdilution method; type: functional; settings: time 16-20 hrs
Klebsiella pneumoniae [12] = assay: Antibacterial activity against Klebsiella pneumoniae 196477 expressing AmpC/CMY-2/TEM-1/CTX-M-15 assessed as concentration required to restore ceftibuten activity incubated for 16 to 20 hrs in presence of 1 ug/ml ceftibuten by broth microdilution method; type: functional; settings: time 16-20 hrs
Escherichia coli [13] = assay: Antibacterial activity against Escherichia coli 664507 expressing OXA-48 assessed as concentration required to restore ceftibuten activity incubated for 16 to 20 hrs in presence of 1 ug/ml ceftibuten by broth microdilution method; type: functional; settings: time 16-20 hrs
Outline: (§2)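 Tested against a 25-strain challenge panel of clinical E. coli and K. pneumoniae isolates carrying ESBL (n = 5), KPC (n = 11), class C (n = 4) or OXA-48 (n = 5) β-lactamases. Ceftibuten was held at 1 μg/mL while the BLI concentration varied. The read-out was the BLI concentration that rescued ceftibuten activity.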

Klebsiella pneumoniae [14] = assay: Antibacterial activity against Klebsiella pneumoniae expressing OXA-48 assessed as concentration required to restore ceftibuten activity incubated for 16 to 20 hrs in presence of 1 ug/ml ceftibuten by broth microdilution method; type: functional; settings: time 16-20 hrs
Klebsiella pneumoniae [15] = assay: Antibacterial activity against Klebsiella pneumoniae expressing TEM-1/SHV-12 assessed as concentration required to restore ceftibuten activity incubated for 16 to 20 hrs in presence of 1 ug/ml ceftibuten by broth microdilution method; type: functional; settings: time 16-20 hrs
Klebsiella pneumoniae [16] = assay: Antibacterial activity against Klebsiella pneumoniae expressing SHV-5/KPC-2/TEM-1 assessed as concentration required to restore ceftibuten activity incubated for 16 to 20 hrs in presence of 1 ug/ml ceftibuten by broth microdilution method; type: functional; settings: time 16-20 hrs
Escherichia coli [17] = assay: Antibacterial activity against Escherichia coli expressing AmpC/SHV-12/CTX-M-15/TEM-1 assessed as concentration required to restore ceftibuten activity incubated for 16 to 20 hrs in presence of 1 ug/ml ceftibuten by broth microdilution method; type: functional; settings: time 16-20 hrs
Klebsiella pneumoniae [18] = assay: Antibacterial activity against Klebsiella pneumoniae expressing SHV-1/TEM-1/KPC-2 assessed as concentration required to restore ceftibuten activity incubated for 16 to 20 hrs in presence of 1 ug/ml ceftibuten by broth microdilution method; type: functional; settings: time 16-20 hrs
Klebsiella pneumoniae [19] = assay: Antibacterial activity against Klebsiella pneumoniae expressing SHV-11/TEM-1/KPC-3 assessed as concentration required to restore ceftibuten activity incubated for 16 to 20 hrs in presence of 1 ug/ml ceftibuten by broth microdilution method; type: functional; settings: time 16-20 hrs
Klebsiella pneumoniae [20] = assay: Antibacterial activity against Klebsiella pneumoniae expressing SHV-12/TEM-1/KPC-2/AmpC assessed as concentration required to restore ceftibuten activity incubated for 16 to 20 hrs in presence of 1 ug/ml ceftibuten by broth microdilution method; type: functional; settings: time 16-20 hrs
Klebsiella pneumoniae [21] = assay: Antibacterial activity against Klebsiella pneumoniae expressing KPC-3/TEM-1/AmpC assessed as concentration required to restore ceftibuten activity incubated for 16 to 20 hrs in presence of 1 ug/ml ceftibuten by broth microdilution method; type: functional; settings: time 16-20 hrs
Escherichia coli [22] = assay: Antibacterial activity against Escherichia coli 849121 expressing KPC assessed as concentration required to restore ceftibuten activity incubated for 16 to 20 hrs in presence of 1 ug/ml ceftibuten by broth microdilution method; type: functional; settings: time 16-20 hrs
Klebsiella pneumoniae [23] = assay: Antibacterial activity against Klebsiella pneumoniae 845661 expressing KPC assessed as concentration required to restore ceftibuten activity incubated for 16 to 20 hrs in presence of 1 ug/ml ceftibuten by broth microdilution method; type: functional; settings: time 16-20 hrs
Klebsiella pneumoniae [24] = assay: Antibacterial activity against Klebsiella pneumoniae 845670 expressing KPC assessed as concentration required to restore ceftibuten activity incubated for 16 to 20 hrs in presence of 1 ug/ml ceftibuten by broth microdilution method; type: functional; settings: time 16-20 hrs
Escherichia coli [25] = assay: Antibacterial activity against Escherichia coli SI-P026TC expressing CMY-2/TEM-1 assessed as concentration required to restore ceftibuten activity incubated for 16 to 20 hrs in presence of 1 ug/ml ceftibuten by broth microdilution method; type: functional; settings: time 16-20 hrs
Klebsiella pneumoniae [26] = assay: Antibacterial activity against Klebsiella pneumonia 217917 expressing CMY-2/TEM-1 assessed as concentration required to restore ceftibuten activity incubated for 16 to 20 hrs in presence of 1 ug/ml ceftibuten by broth microdilution method; type: functional; settings: time 16-20 hrs; outline: as §2
Klebsiella pneumoniae [27] = assay: Antibacterial activity against Klebsiella pneumonia DOV expressing OXA-48 assessed as concentration required to restore ceftibuten activity incubated for 16 to 20 hrs in presence of 1 ug/ml ceftibuten by broth microdilution method; type: functional; settings: time 16-20 hrs; outline: as §2
Klebsiella pneumoniae [28] = assay: Antibacterial activity against Klebsiella pneumonia SI-C05 expressing OXA-48 assessed as concentration required to restore ceftibuten activity incubated for 16 to 20 hrs in presence of 1 ug/ml ceftibuten by broth microdilution method; type: functional; settings: time 16-20 hrs; outline: as §2
Escherichia coli [29] = assay: Antibacterial activity against Escherichia coli 664520 expressing OXA-48 assessed as concentration required to restore ceftibuten activity incubated for 16 to 20 hrs in presence of 1 ug/ml ceftibuten by broth microdilution method; type: functional; settings: time 16-20 hrs; outline: as §2
[30] = Apparent permeability across apical to basolateral side in human Caco-2 cells at 5 uM measured after 2 hrs by LC-MS/MS method; type: ADME, cell-based; settings: caco-2, 2 h
[31] = Apparent permeability across basolateral to apical side in human Caco-2 cells at 5 uM measured after 2 hrs by LC-MS/MS method; type: ADME, cell-based; settings: caco-2, 2 h
[32] = AUC in mouse at 1.2 mg/kg, sc; type: ADME, organism-based; design: dose 1.2 mg/kg; settings: in vivo
[33] = AUC in mouse at 12 mg/kg, sc; type: ADME, organism-based; design: dose 12 mg/kg; settings: in vivo
Outline: (§3)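 Single-dose pharmacokinetics of the parent BLI in mice given subcutaneously at 1.2, 12 and 38 mg/kg. The AUC is reported in mg∗h/L and was used to check dose proportionality. The study was run to choose dosing regimens for the murine ascending UTI efficacy model.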

[34] = AUC in mouse at 38 mg/kg, sc; type: ADME, organism-based; design: dose 38 mg/kg; settings: in vivo; outline: as §3
Escherichia coli [35] = assay: (§4) In vivo antibacterial activity against Escherichia coli expressing TEM-1/CTX-M-15 infected in C3H/HeJ mouse assessed as log10 reduction in CFU in kidney administration of compound:ceftibuten 1:1 ratio at 1 to 300 mg/kg, sc every 12 hrs for 3 days starting from 4 days post infection and measured at 7 days post infection (reference value: 6.7 log10CFU); type: functional; settings: dose 1-300 mg/kg; time 3 day
Escherichia coli [36] = assay: as §4, with “urine” for “kidney”; type: functional; settings: dose 1-300 mg/kg; time 3 day
Escherichia coli [37] = assay: In vivo antibacterial activity against Escherichia coli expressing TEM-1/CTX-M-15 infected in C3H/HeJ mouse assessed as log10 reduction in CFU in bladder administration of compound:ceftibuten 1:1 ratio at 1 to 300 mg/kg, sc every 12 hrs for 3 days starting from 4 days post infection and measured at 7 days post infection (reference value: 5.8 log10CFU); settings: dose 1-300 mg/kg; time 3 day

Row | Structure (SMILES) | Activity (Escherichia coli [1]) | Activity (Escherichia coli [2]) | pIC50 [3] | pIC50 [4] | Activity (Escherichia coli [7]) | Activity (Klebsiella pneumoniae [8]) | Activity (Escherichia coli [9]) | Activity (Klebsiella pneumoniae [10]) | Activity (Escherichia coli [11]) | Activity (Klebsiella pneumoniae [12]) | Activity (Escherichia coli [13]) | Activity (Klebsiella pneumoniae [14]) | Activity (Klebsiella pneumoniae [15]) | Activity (Klebsiella pneumoniae [16]) | Activity (Escherichia coli [17]) | Activity (Klebsiella pneumoniae [18]) | Activity (Klebsiella pneumoniae [19]) | Activity (Klebsiella pneumoniae [20]) | Activity (Klebsiella pneumoniae [21]) | Activity (Escherichia coli [22]) | further results
1 | CC(=O)CCC(=O)N[C@H]1Cc2cccc(C(=O)O)c2OB1O | 0.016 µg/mL | <=0.002 ug ml-1 | 7.60 | 6.94 | 0.12 µg/mL | 0.06 µg/mL | 1 µg/mL | 2 µg/mL | 0.03 µg/mL | 0.06 µg/mL | 0.06 µg/mL | 4 µg/mL | 0.016 µg/mL | <=0.002 ug ml-1 | 0.016 µg/mL | 4 µg/mL | 0.25 µg/mL | 0.5 µg/mL | 0.5 µg/mL | <=0.002 ug ml-1 | pIC50 [5]: 8.10; pIC50 [6]: 5.84; Activity (Klebsiella pneumoniae [23]): 4 µg/mL; Activity (Klebsiella pneumoniae [24]): <=0.002 ug ml-1; Activity (Escherichia coli [25]): 0.5 µg/mL; Activity (Klebsiella pneumoniae [26]): 0.12 µg/mL; Activity (Klebsiella pneumoniae [27]): 0.06 µg/mL; Activity (Klebsiella pneumoniae [28]): 0.06 µg/mL; Activity (Escherichia coli [29]): 4 µg/mL
2 | CCC(=O)N[C@H]1Cc2cccc(C(=O)O)c2OB1O [LEDABORBACTAM] | 0.03 µg/mL | 0.004 µg/mL | 6.90 | 7.10 | 0.12 µg/mL | 0.06 µg/mL | 0.5 µg/mL | 0.5 µg/mL | 0.03 µg/mL | 0.016 µg/mL | 0.03 µg/mL | 1 µg/mL | 0.016 µg/mL | <=0.002 ug ml-1 | 0.016 µg/mL | 1 µg/mL | 0.06 µg/mL | 0.25 µg/mL | 0.5 µg/mL | <=0.002 ug ml-1 | Activity (Klebsiella pneumoniae [23]): 2 µg/mL; Activity (Klebsiella pneumoniae [24]): <=0.002 ug ml-1; Activity (Escherichia coli [25]): 0.5 µg/mL; Activity (Klebsiella pneumoniae [26]): 0.12 µg/mL; Activity (Klebsiella pneumoniae [27]): 0.016 µg/mL; Activity (Klebsiella pneumoniae [28]): 0.03 µg/mL; Activity (Escherichia coli [29]): 1 µg/mL; Papp [30]: 0.11 10^-6 cm/s; Papp [31]: 0.15 10^-6 cm/s; AUC [32]: 7800 ng·h/mL; AUC [33]: 76000 ng·h/mL; AUC [34]: 250000 ng·h/mL; Activity (Escherichia coli [35]): 2 log10CFU/ml; Activity (Escherichia coli [36]): 4 log10CFU/ml; Activity (Escherichia coli [37]): 3.2 log10CFU/ml
